# Laboratory results taken from ChEMBL document CHEMBL4138113, “Novel propanamides as fatty acid amide hydrolase inhibitors” (Eur J Med Chem, 2017).
# Molecular target: T1, Fatty-acid amide hydrolase 1 (Rattus norvegicus, UniProt P97612)
# T1 sequence (P97612 whole entry): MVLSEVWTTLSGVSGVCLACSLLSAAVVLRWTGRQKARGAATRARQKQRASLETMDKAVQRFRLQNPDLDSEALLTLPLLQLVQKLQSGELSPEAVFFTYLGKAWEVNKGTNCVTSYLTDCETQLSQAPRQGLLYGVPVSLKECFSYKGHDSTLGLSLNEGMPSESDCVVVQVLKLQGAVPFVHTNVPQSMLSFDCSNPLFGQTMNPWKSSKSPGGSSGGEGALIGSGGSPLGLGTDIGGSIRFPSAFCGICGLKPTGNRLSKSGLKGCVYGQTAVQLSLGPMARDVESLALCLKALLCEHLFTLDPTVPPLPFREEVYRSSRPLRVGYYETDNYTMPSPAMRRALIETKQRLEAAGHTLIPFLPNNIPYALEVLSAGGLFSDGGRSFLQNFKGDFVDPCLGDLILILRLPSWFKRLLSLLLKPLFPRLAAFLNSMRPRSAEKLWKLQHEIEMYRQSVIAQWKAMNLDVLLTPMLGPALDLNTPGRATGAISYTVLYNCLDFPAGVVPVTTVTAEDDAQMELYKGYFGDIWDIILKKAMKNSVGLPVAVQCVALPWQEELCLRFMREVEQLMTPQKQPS
# Experiment: Inhibition of rat brain FAAH using [3H]AEA as substrate
# Method in brief: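 Brains (minus cerebella) of adult Wistar or Sprague-Dawley rats homogenized in HEPES/MgCl2 pH 7.0, washed by repeated centrifugation, preincubated 15 min at 37 °C, resuspended in Tris-HCl/EDTA/MgCl2 pH 7.4. 1 µg protein per assay mixed on ice with inhibitor, then 0.5 µM [3H]AEA with fatty acid-free BSA, 10 min at 37 °C. Charcoal/HCl stop, supernatant counted. At least five half-log concentrations, at least 3 experiments.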
smiles,measurement,value
CCCCC/C=C\C/C=C\C/C=C\C/C=C\CCCC(=O)NCCc1c[nH]c2ccc(O)cc12,IC50,1200 nM
